Reference: ChEMBL document CHEMBL1158546, “Discovery of novel and potent leukotriene B4 receptor antagonists. Part 1” (J Med Chem, 2010)
Values after ≈ are worked out from the molar mass of the structure shown. Active and inactive are the calls of the source. No cut-off for these calls is given here.

How the values were obtained:
[1] = tested on: Cynomolgus monkey; assay: Antiinflammatory activity against ascaris suum antigen-evoked increase in neutrophils at bronchoalveolar lavage in cynomolgus monkey at 10 mg/kg, po after 1 hr treated before LTB4 challenge; assay type: functional, organism-based; design: dose 10 mg/kg; details: Macaca fascicularis, in the assay text read “before Ascaris suum antigen challenge” for “before LTB4 challenge”
Procedure, shortened: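 Male cynomolgus monkeys (4-10 kg) naturally hypersensitive to Ascaris suum had baseline BAL 24 h before challenge. They were dosed orally with 10 mg/kg in 15% Labrasol in PEG. One hour later, under ketamine/xylazine, they received antigen aerosol for 90 s by endotracheal tube. BAL neutrophil percentage came from 300-cell LeukoStat differentials, with hemocytometer totals. Analysis by two-way ANOVA/Bonferroni; 3-21 animals per group.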

[2] = AUC(0 to 24hrs) in rat at 400 mg/kg, po qd treated for 14 days; assay type: ADME, organism-based; design: time < 24 hr, dose 400 mg/kg, route oral; details: plasma
Procedure, shortened: (§1)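 Male Han-Wistar rats (200-230 g) dosed orally once daily for 14 days in 2% Klucel LF/0.1% Tween-80 in water, n = 4 per group. Blood was taken from the retro-orbital sinus under isoflurane/O2 anesthesia, and plasma was separated by cold centrifugation and stored at -70 C until analysis. Exposure values refer to day 14.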

[3] = molecular target: Cytochrome P450 2D6 (Homo sapiens, UniProt P10635); assay: Inhibition of CYP2D6 fluorescence method; assay type: ADME
Procedure, shortened: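 High-throughput CYP panel covering 1A2, 2D6, 2C9, 2C19 and 3A4, using fluorogenic substrates. IC50 was determined in μM.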

[4] = tested on: Rattus norvegicus; assay: Hepatotoxicity in rat assessed as increase in ALT level at 400 mg/kg, po qd treated for 14 days measured after 5 days relative to control; details: in vivo, 120 h
[5] = tested on: Rattus norvegicus; assay: Toxicity in rat assessed as aspartate aminotransferase level at 40 mg/kg, po qd treated for 14 days; assay type: organism-based; design: dose 40 mg/kg, route oral; details: in vivo, 336 h
Procedure, shortened: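 Male Han-Wistar rats (200-230 g), n = 4 per group, were given 40 or 400 (mg/kg)/day orally for 14 days in 2% Klucel LF/0.1% Tween-80 versus vehicle. Body weight was recorded at pretreatment and on days 1, 8 and 14, and food intake weekly. Clinical chemistry was sampled on day 5 and at necropsy. Organs were formalin-fixed and H&E stained. Data are given as mean ± SD and analysed by Bartlett's test.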

[6] = Cmax in Sprague-Dawley rat at 10 mg/kg, po; assay type: ADME, organism-based; design: dose 10 mg/kg, route oral; details: in vivo
Procedure, shortened: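 Rat single-dose PK, n = 3, with oral dosing at 10 mg/kg and intravenous dosing at 2.5 or 5 mg/kg.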

[7] = Cmax in rat at 40 mg/kg, po qd treated for 14 days; assay type: ADME, organism-based; design: dose 40 mg/kg, route oral; details: in vivo; procedure, shortened: as §1
[8] = Cmax in rat at 400 mg/kg, po qd treated for 14 days; assay type: ADME, organism-based; design: dose 400 mg/kg, route oral; details: in vivo; procedure, shortened: as §1
[9] = molecular target: T1, Leukotriene B4 receptor 2 (Homo sapiens, UniProt Q9NPC1); assay: Antagonist activity at FLAG-tagged human BLT2 receptor expressed in HEK293 cells assessed as inhibition of LTB4-stimulated calcium mobilization preincubated for 10 mins before LTB4 challenge; assay type: functional, cell-based
T1 sequence (Q9NPC1 whole entry): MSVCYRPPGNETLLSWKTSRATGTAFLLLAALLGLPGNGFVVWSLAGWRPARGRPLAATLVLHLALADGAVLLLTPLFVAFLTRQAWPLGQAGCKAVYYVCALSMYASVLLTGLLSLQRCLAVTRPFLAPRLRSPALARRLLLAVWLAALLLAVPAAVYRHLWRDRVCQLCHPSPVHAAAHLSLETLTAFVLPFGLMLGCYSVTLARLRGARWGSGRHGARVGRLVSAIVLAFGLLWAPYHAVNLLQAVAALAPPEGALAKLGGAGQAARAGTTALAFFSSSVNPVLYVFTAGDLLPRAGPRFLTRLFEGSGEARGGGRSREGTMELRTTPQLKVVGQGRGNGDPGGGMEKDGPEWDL

[10] = AUC (0 to 24hrs) in rat at 40 mg/kg, po qd treated for 14 days; assay type: ADME, organism-based; design: time < 24 hr, dose 40 mg/kg, route oral; details: plasma; procedure, shortened: as §1
[11] = tested on: Hepatocyte; assay: Metabolic stability in human hepatocytes assessed as compound metabolized after 3 hrs; assay type: ADME, cell-based
Procedure, shortened: (§2)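 Cryopreserved hepatocytes at 1.5 million cells/mL (pooled human male/female N = 10, male CD1 mouse, SD rat, beagle dog, cyno monkey) were incubated in Leibovitz medium with 1% FBS and 10 μM substrate. Incubation ran 3 h at 37 C with shaking and was stopped with methanol. Cell-free controls used hepatocyte incubation medium. Parent and metabolites were quantified by UV peak area at 232-242 nm, assuming equal extinction coefficients.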

[12] = Metabolic stability in cynomolgus monkey hepatocytes assessed as compound metabolized after 3 hrs; assay type: ADME, cell-based, Macaca fascicularis, Hepatocyte; procedure, shortened: as §2
[13] = Solubility of compound in small intestinal contents in the fed state at pH 5; assay type: ADME
Procedure, shortened: (§3)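 Solubility measured in simulated intestinal fluid at pH 5.0 (fed) or pH 6.5 (fasted), reported in μg/mL.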

[14] = molecular target: T2, Voltage-gated inwardly rectifying potassium channel KCNH2 (Homo sapiens, UniProt Q12809); assay: Inhibition of human ERG expressed in CHO cells at 3 uM assessed as reduction of current amplitude
[15] = Metabolic stability in CD1 mouse hepatocytes assessed as compound metabolized after 3 hrs; assay type: ADME, cell-based, Hepatocyte; procedure, shortened: as §2
[16] = Metabolic stability of compound assessed as remaining level in cell free assay; assay type: ADME; procedure, shortened: as §2
[17] = Metabolic stability in Beagle dog hepatocytes assessed as compound metabolized after 3 hrs; assay type: ADME, cell-based, Canis lupus familiaris, Hepatocyte; procedure, shortened: as §2
[18] = Solubility of compound in small intestinal contents in the fasted state at pH 6.5; assay type: ADME; procedure, shortened: as §3
[19] = tested on: Rattus norvegicus; assay: Metabolic stability of compound in rat plasma assessed as acylglucuronide isomers formed at 400 mg/kg, po; details: in vivo
[20] = tested on: Hepatocyte; assay: Metabolic stability in Sprague-Dawley rat hepatocytes assessed as compound metabolized after 3 hrs; assay type: ADME, cell-based; procedure, shortened: as §2
[21] = Lipophilicity, log D of compound at pH 7.4; details: buffer
[22] = molecular target: T2, Voltage-gated inwardly rectifying potassium channel KCNH2; assay: Inhibition of human ERG expressed in CHO cells assessed as reduction of current amplitude
[23] = molecular target: Cytochrome P450 2C9 (Homo sapiens, UniProt P11712); assay: Inhibition of CYP2C9 by LC/MS method; assay type: ADME
Chain of Cytochrome P450 2C9 (P11712 whole entry): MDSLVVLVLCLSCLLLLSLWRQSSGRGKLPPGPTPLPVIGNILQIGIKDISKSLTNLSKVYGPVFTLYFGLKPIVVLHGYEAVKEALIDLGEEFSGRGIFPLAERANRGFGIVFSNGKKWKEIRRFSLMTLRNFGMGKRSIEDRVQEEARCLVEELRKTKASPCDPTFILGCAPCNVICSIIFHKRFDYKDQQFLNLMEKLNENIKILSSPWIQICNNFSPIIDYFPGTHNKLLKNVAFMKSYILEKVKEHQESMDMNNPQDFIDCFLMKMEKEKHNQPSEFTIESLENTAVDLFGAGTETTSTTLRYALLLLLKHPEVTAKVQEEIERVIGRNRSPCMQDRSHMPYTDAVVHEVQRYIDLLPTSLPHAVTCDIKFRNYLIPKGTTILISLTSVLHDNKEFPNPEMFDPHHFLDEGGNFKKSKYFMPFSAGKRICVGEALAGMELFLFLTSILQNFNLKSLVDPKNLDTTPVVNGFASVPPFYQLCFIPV

T2 sequence (Q12809 whole entry): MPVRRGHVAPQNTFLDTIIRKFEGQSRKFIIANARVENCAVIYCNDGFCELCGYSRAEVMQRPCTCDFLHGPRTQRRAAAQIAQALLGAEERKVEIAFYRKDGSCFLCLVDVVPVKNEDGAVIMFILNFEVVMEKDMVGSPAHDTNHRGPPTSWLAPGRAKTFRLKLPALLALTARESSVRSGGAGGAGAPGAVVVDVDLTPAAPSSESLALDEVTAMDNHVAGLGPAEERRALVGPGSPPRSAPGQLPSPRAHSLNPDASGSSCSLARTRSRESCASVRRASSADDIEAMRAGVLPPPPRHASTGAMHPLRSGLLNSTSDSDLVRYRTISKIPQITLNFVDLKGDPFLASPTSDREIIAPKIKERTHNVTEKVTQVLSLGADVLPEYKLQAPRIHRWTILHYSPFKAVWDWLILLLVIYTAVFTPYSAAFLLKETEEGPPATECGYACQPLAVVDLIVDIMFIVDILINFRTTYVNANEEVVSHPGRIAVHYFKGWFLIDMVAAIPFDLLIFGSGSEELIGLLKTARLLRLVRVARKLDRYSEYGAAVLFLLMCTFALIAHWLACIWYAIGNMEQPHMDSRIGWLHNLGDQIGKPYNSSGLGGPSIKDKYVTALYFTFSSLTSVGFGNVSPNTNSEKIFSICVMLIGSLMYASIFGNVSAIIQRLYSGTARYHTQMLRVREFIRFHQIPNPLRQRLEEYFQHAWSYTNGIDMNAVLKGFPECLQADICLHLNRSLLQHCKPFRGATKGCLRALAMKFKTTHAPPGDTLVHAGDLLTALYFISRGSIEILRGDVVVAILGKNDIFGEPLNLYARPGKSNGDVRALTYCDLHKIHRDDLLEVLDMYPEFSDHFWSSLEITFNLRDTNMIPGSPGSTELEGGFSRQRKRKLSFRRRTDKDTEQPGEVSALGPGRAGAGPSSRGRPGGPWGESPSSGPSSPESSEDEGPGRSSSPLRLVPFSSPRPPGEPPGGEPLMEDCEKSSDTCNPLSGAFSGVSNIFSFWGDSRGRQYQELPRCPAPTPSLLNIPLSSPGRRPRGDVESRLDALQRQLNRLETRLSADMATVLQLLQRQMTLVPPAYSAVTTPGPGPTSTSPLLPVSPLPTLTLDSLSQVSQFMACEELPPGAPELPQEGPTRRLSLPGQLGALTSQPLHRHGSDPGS
Chain of Cytochrome P450 2D6 (P10635 whole entry): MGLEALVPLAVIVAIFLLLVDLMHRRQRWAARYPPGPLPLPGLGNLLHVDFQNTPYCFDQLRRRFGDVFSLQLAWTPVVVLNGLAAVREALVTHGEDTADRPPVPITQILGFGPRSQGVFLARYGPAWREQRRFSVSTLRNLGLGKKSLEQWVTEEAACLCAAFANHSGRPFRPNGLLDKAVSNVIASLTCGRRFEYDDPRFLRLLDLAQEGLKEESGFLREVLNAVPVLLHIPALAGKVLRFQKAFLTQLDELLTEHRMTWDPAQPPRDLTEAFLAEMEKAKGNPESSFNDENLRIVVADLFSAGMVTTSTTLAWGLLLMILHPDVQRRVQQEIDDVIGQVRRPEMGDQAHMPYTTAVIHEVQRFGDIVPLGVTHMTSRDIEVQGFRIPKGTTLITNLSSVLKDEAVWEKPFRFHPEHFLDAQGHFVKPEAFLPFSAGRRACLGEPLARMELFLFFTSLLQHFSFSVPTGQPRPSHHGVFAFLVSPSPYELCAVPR

**Q.** With O=C(O)CCCOc1cccc(CCCCCCOc2cc(-c3cccc(F)c3)cc(-c3ccc4c(c3)OCO4)c2)c1CCC(=O)O as the compound, how does the Activity [1] read?
**A.** Active

**Q.** And the AUC at 24 h [2]?
**A.** 1870 µg·h/mL

**Q.** And the IC50 [3]?
**A.** > 7.5 µM

**Q.** And the Activity [4]?
**A.** 53%

**Q.** And the Activity [5]?
**A.** Non-toxic

**Q.** And the Cmax [6]?
**A.** 2.25 µM

**Q.** And the Cmax [7]?
**A.** 11.3 µg/mL

**Q.** What about the Cmax [8] of the same compound?
**A.** 124 µg/mL

**Q.** What about the IC50 [9] of the same compound?
**A.** 0.194 µM

**Q.** What about the AUC at 24 h [10] of the same compound?
**A.** 80.6 µg·h/mL

**Q.** Which results are given for O=C(O)CCCOc1cccc(CCCCCCOc2cc(-c3ccsc3)cc(-c3ccc4c(c3)OCO4)c2)c1CCC(=O)O?
**A.** Activity [1]: Active; Activity [11]: 17.3%; Activity [12]: 7.7%; solubility [13]: 32.9 µg/mL (≈ 52.2 µM); INH [14]: Not Active; IC50 [3]: > 7.5 µM; Activity [15]: 16.9%; Activity [4]: 29%; Activity [5]: Non-toxic; Cmax [6]: 6.21 µM; Activity [16]: 100%; Activity [17]: 27.8%; solubility [18]: 34.6 µg/mL (≈ 54.9 µM); Stability [19]: 6%; Activity [20]: 20.4%; logD [21]: 2.34; IC50 [9]: 0.164 µM; IC50 [22]: > 3 µM; IC50 [23]: 22.5 µM
